Experiments:
[1] = Inhibition of guinea pig liver transglutaminase 2 using 5-(biotinamido)pentylamine as substrate by enzyme linked sorbent assay; design: species or system Cavia porcellus
Summary of the method: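 Wells coated with N,N'-dimethylcasein received TG2 (2 ng ml-1), biotinyl-5-pentylamine, CaCl2 (5 mM), DTT (5 mM) and a range of inhibitor concentrations, then were incubated for 1 h at 37 °C. Incorporated biotinyl-5-pentylamine was quantified with Extravidin peroxidase and o-phenylenediamine colour development.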

[2] = Aqueous solubility of the compound; type: physicochemical
Cavia porcellus = organism: Cavia porcellus; test: Inhibition of guinea pig liver transglutaminase 2 at 5 uM preincubated for 60 mins in the presence of Ca2+; design: scale not given: the % may be the effect or the level left
Rattus norvegicus = test: Protective effect against kidney dysfunction in Wistar rat subtotal 5/6 nephrectomy model of kidney scarring assessed as reduction in scarring administered through osmotic pump measured after 84 days of surgery; type: functional; design: scale not given: the % may be the effect or the level left

IC50 [1] [µM]	Compound	also measured
> 200	O=C(N[C@@H](Cc1ccccc1)C(=O)NCC1CC(Br)=NO1)OCc1ccccc1 (stereo partly specified)	solubility ([2]; water, read-out: solubility): < 1 mg/mL
350	CC[C@H](C)[C@H](NC(=O)OCc1ccccc1)C(=O)N[C@@H](CCC(=O)C[S+](C)C)C(=O)O	–
300	C[S+](C)CC(=O)CC[C@H](NC(=O)[C@H](Cc1ccccc1)NC(=O)OC(C)(C)C)C(=O)O	–
150	C[S+](C)CC(=O)CC[C@H](NC(=O)[C@H](CCCCN)NC(=O)OCc1ccccc1)C(=O)O	–
8	C[S+](C)CC(=O)CC[C@H](NC(=O)CNC(=O)OCc1ccccc1)C(=O)O.[Br-]	solubility ([2]; water, read-out: solubility): 1000 mg/mL
18	C[S+](C)CC(=O)CC[C@H](NC(=O)[C@@H]1C[C@@H](O)CN1C(=O)OCc1ccccc1)C(=O)O	–
20	C[C@H](NC(=O)OCc1ccccc1)C(=O)N[C@@H](CCC(=O)C[S+](C)C)C(=O)O	–
110	C[S+](C)CC(=O)CC[C@H](NC(=O)[C@H](Cc1ccccc1)NC(=O)Cc1ccccc1)C(=O)O	–
28	C[S+](C)CC(=O)CC[C@H](NC(=O)[C@H](CC(=O)O)NC(=O)OCc1ccccc1)C(=O)O	–
5	C[S+](C)CC(=O)CC[C@H](NC(=O)[C@@H]1CCCN1C(=O)OCc1ccccc1)C(=O)O.[Br-]	Activity (Cavia porcellus): 77%; solubility ([2]; water, read-out: solubility): 500 mg/mL
12	C[S+](C)CC(=O)CC[C@H](NC(=O)[C@H](Cc1c[nH]c2ccccc12)NC(=O)OCc1ccccc1)C(=O)O	–
4	CC(=O)CSc1n(C)cc[n+]1C.[Cl-]	solubility ([2]; water, read-out: solubility): 200 mg/mL
3	Cc1c(C)[n+](C)c(SCC(=O)CC[C@H](NC(=O)[C@H](Cc2ccccc2)NC(=O)OCc2ccccc2)C(=O)O)n1C	–
30	C[S+](C)CC(=O)CC[C@H](NC(=O)[C@H](Cc1ccccc1)NC(=O)OCC1c2ccccc2-c2ccccc21)C(=O)O	–
5	C[S+](C)CC(=O)CC[C@H](NC(=O)[C@H](Cc1ccccc1)NC(=O)OCc1ccccc1)C(=O)O.[Br-] (stereo in doubt; 4n)	solubility ([2]; buffer): 67 mg/mL
10	C[S+](C)CC(=O)CC[C@H](NC(=O)[C@H](Cc1ccccc1)NC(=O)OCc1ccccc1)C(=O)O.[Br-] (stereo in doubt; 4d)	Activity (Rattus norvegicus): 90%; solubility ([2]; buffer): 167 mg/mL
8	C[S+](C)CC(=O)CC[C@H](NC(=O)[C@H](Cc1ccccc1)NC(=O)OCCc1ccccc1)C(=O)O	–
20	CC[S+](CC)CC(=O)CC[C@H](NC(=O)[C@H](Cc1ccccc1)NC(=O)OCc1ccccc1)C(=O)O	–

From ChEMBL document CHEMBL1152229, “Synthesis of potent water-soluble tissue transglutaminase inhibitors” (Bioorg Med Chem Lett, 2008)
